Experimental data published in ChEMBL document CHEMBL4007414, “Design, Synthesis, Structure-Activity Relationship Studies, and Three-Dimensional Quantitative Structure-Activity Relationship (3D-QSAR) Modeling of a Series of O-Biphenyl Carbamates as Dual Modulators of Dopamine D3 Receptor and Fatty Acid Amide Hydrolase” (J Med Chem, 2017).
Activity calls are given as the source filed them. No cut-off for these calls is given here.

Columns and labels:
D(3) dopamine receptor [1] = target: T1, D(3) dopamine receptor (Homo sapiens, UniProt P35462); experiment: Agonist activity at recombinant human dopamine D3 receptor expressed in CHO-K1 cells assessed as […] in cAMP accumulation after 30 mins by HTRF assay; format: functional, cell-based
T1 sequence (P35462 whole entry): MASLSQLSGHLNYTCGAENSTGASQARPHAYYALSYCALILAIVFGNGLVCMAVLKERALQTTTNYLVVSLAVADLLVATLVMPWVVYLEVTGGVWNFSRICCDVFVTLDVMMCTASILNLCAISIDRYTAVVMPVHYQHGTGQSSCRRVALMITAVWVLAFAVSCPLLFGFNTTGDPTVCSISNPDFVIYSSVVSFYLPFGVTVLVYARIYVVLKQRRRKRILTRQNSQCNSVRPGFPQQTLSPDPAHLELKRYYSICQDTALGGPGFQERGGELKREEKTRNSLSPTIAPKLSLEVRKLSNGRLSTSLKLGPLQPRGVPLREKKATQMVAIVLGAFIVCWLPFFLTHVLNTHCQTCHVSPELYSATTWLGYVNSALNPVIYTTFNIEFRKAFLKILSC

D(3) dopamine receptor [2] = target: T1, D(3) dopamine receptor; experiment: Agonist activity at recombinant human dopamine D3 receptor expressed in CHO-K1 cells assessed as […] in cAMP accumulation after 30 mins by HTRF assay relative to dopamine; format: functional, cell-based
[3] = target: T2, Fatty-acid amide hydrolase 1 (Homo sapiens, UniProt O00519); experiment: Inhibition of human FAAH1 expressed in HEK293 cell membrane-enriched lysate using AMC arachidonyl amide as substrate preincubated for 50 mins followed by substrate addition measured after 4 hrs by fluorescence analysis
T2 sequence (O00519 whole entry): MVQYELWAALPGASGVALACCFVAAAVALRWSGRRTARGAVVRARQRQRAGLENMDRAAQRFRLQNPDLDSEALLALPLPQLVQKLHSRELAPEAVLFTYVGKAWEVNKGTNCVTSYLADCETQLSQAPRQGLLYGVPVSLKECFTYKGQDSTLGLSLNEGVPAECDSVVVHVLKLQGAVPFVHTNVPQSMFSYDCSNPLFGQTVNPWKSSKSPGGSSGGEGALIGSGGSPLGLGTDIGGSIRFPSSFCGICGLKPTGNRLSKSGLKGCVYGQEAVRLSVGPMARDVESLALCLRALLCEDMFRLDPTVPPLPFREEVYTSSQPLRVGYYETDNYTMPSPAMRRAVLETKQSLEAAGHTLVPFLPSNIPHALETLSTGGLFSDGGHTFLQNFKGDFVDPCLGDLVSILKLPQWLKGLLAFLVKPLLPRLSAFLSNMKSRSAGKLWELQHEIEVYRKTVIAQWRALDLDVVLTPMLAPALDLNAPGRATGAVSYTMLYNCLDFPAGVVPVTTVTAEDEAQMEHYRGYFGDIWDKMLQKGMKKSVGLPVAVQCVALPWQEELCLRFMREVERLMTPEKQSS
Procedure, shortened: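 Membrane-enriched lysate (2,5 μg) from HEK293 cells stably expressing human FAAH-1, pre-incubated 50 min with compound or 2,5% DMSO vehicle in 50 mM Tris-HCl pH 7.4, 0.05% fatty acid-free BSA. Then 1 μM AMC arachidonyl amide added, 4 h at 37 °C.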

[4] = Tmax in Sprague-Dawley rat plasma at 3 mg/kg, iv by UPLC-MS analysis; format: ADME, organism-based
Procedure, shortened: (§1)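 Cannulated male Sprague-Dawley rats (175–200 g), three per dose, dosed IV at 3 mg/kg or PO at 10 mg/kg in PEG400/Tween 80/saline 10/10/80. Blood taken IV at 0–240 min and PO at 0–1440 min. Plasma extracted with cold acetonitrile plus internal standard and analysed by UPLC-MS/MS against a 1 nM–10 μM calibration. PK parameters derived from time/concentration profiles.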

[5] = target: 5-hydroxytryptamine receptor 1B (Rattus norvegicus) (UniProt P28564); experiment: Displacement of [125I]CYP from 5HT-1B receptor in OFA rat cortical membranes at 10 to 100 nM after 90 mins by scintillation counting; format: cell membranes
5-hydroxytryptamine receptor 1B (Rattus norvegicus), sequence (P28564 whole entry): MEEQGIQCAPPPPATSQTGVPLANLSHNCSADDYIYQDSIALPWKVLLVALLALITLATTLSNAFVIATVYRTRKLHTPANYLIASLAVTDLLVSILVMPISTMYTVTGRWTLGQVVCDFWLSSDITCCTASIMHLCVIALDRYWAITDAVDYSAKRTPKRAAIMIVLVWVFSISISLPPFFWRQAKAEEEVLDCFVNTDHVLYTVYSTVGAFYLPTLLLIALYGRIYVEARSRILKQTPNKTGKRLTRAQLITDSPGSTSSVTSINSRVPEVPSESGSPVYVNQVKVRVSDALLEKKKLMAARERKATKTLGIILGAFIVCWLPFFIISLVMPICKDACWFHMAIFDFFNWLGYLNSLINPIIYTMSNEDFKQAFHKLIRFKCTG

[6] = Volume of distribution in Sprague-Dawley rat plasma at 3 mg/kg, iv by UPLC-MS analysis; format: ADME, organism-based; procedure, shortened: as §1
[7] = Half life in rat liver microsomes at […] by UPLC-MS analysis; format: ADME, microsome
[8] = Cmax in Sprague-Dawley rat brain at 10 mg/kg, po by UPLC-MS analysis; format: ADME, organism-based; set-up: dose 10 mg/kg, route oral
Procedure, shortened: (§2)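 Male Sprague-Dawley rats, three per time point, dosed orally at 10 mg/kg in PEG400/Tween 80/saline 10/10/80. Brains taken at 1 h and 4 h, homogenized in RIPA buffer and extracted with cold acetonitrile plus internal standard. Compound quantified by UPLC-MS/MS; protein measured by BCA.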

[9] = AUC in Sprague-Dawley rat brain at 10 mg/kg, po by UPLC-MS analysis; format: ADME, organism-based; procedure, shortened: as §2
[10] = Tmax in Sprague-Dawley rat brain at 10 mg/kg, po by UPLC-MS analysis; format: ADME, organism-based; procedure, shortened: as §2
[11] = Half life in rat plasma at 2 uM by UPLC-MS analysis; format: ADME, cell-free
Procedure, shortened: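 Compound at 2 μM final in rat plasma with 5% DMSO, incubated at 37 °C. Samples taken at 0, 5, 15, 30, 60 and 120 min and quenched in cold acetonitrile with internal standard.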

[12] = Oral bioavailability in Sprague-Dawley rat […] at 10 mg/kg by UPLC-MS analysis; format: ADME, organism-based
[13] = target: T3, 5-hydroxytryptamine receptor 1A (Homo sapiens) (UniProt P08908); experiment: Displacement of [3H]8-OH-DPAT from human 5HT-1A receptor expressed in Sf9 insect cells at 100 nM after 60 mins by scintillation counting
T3 sequence (whole entry): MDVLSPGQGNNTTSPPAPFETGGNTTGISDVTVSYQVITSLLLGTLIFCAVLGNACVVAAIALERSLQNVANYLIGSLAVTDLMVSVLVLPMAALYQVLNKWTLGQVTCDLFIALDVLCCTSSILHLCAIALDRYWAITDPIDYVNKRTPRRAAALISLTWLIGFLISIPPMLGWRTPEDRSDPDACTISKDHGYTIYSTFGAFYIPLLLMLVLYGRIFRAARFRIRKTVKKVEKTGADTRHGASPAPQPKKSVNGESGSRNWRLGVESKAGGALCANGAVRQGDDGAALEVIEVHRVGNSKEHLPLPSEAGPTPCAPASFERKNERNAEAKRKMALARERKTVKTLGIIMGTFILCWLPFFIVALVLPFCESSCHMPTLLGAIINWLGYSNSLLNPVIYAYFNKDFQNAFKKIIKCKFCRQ

[14] = Cmax in Sprague-Dawley rat plasma at 10 mg/kg, po by UPLC-MS analysis; format: ADME, organism-based; set-up: dose 10 mg/kg, route oral; procedure, shortened: as §1
[15] = Clearance in Sprague-Dawley rat plasma at 3 mg/kg, iv by UPLC-MS analysis; format: ADME, organism-based; procedure, shortened: as §1
[16] = target: T4, Monoglyceride lipase (Homo sapiens) (UniProt Q99685); experiment: Irreversible inhibition of human MAGL after 1 hr by LC-MS/MS analysis
T4 sequence (whole entry): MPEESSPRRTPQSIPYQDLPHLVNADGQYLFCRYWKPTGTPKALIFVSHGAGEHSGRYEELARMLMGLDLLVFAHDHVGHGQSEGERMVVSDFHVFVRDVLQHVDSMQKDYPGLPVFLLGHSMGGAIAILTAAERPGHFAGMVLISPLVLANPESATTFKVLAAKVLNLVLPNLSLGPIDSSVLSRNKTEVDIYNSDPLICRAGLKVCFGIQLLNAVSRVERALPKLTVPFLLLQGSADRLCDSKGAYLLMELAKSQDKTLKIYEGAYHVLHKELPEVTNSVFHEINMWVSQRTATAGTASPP

[17] = Elimination half life in Sprague-Dawley rat plasma at 3 mg/kg, iv by UPLC-MS analysis; format: ADME, organism-based; details: read-out: beta t1/2; procedure, shortened: as §1
Brain = experiment: Total drug uptake in Sprague-Dawley rat brain at 10 mg/kg, po by UPLC-MS analysis; format: ADME, organism-based; details: in vivo, read-out: Drug uptake; procedure, shortened: as §2
[18] = target: Beta-2 adrenergic receptor (Homo sapiens) (UniProt P07550); experiment: Displacement of [3H](-)CGP12177 from beta2 adrenergic receptor (unknown origin) at 10 to 100 nM by scintillation counting
Beta-2 adrenergic receptor (Homo sapiens), sequence (P07550 whole entry, looked up): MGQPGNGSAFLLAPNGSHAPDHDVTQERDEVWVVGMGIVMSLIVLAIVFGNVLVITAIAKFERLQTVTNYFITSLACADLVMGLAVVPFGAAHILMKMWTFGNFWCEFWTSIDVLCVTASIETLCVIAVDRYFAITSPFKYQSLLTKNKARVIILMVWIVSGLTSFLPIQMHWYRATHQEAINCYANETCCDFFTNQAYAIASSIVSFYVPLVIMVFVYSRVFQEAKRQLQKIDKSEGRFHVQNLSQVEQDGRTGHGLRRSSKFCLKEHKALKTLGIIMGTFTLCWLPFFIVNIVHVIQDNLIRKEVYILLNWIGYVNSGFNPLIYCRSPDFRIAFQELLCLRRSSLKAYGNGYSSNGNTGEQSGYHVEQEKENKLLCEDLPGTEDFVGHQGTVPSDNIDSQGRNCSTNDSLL

[19] = Cmax in Sprague-Dawley rat plasma at 3 mg/kg, iv by UPLC-MS analysis; format: ADME, organism-based; set-up: dose 3 mg/kg, route intravenous; procedure, shortened: as §1
[20] = target: Beta-1 adrenergic receptor (Homo sapiens) (UniProt P08588); experiment: Displacement of [3H](-)CGP12177 from human beta1 adrenergic receptor expressed in HEK293 cells at 10 to 100 nM after 45 mins by scintillation counting; format: cell-based
Beta-1 adrenergic receptor (Homo sapiens), sequence (P08588 whole entry, looked up): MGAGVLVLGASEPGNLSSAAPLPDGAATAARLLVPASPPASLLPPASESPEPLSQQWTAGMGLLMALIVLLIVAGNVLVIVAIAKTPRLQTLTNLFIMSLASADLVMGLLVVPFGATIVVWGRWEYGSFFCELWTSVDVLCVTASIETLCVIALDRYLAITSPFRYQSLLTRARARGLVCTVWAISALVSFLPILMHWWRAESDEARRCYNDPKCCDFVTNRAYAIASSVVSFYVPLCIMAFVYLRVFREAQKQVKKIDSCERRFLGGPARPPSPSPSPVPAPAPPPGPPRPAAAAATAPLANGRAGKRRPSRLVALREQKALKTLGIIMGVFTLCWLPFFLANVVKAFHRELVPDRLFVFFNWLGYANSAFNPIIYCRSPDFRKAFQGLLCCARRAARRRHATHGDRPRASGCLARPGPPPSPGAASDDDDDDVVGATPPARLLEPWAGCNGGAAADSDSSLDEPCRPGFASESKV

D(2) dopamine receptor [21] = target: T5, D(2) dopamine receptor (Homo sapiens, UniProt P14416); experiment: Agonist activity at human dopamine D2 receptor-short expressed in CHO-K1 cells assessed as reduction in adenylyl cyclase activator NKH 477 induced cAMP accumulation preincubated for 10 mins followed by NKH 477 addition by HTRF assay; format: functional, cell-based
T5 sequence (P14416 whole entry): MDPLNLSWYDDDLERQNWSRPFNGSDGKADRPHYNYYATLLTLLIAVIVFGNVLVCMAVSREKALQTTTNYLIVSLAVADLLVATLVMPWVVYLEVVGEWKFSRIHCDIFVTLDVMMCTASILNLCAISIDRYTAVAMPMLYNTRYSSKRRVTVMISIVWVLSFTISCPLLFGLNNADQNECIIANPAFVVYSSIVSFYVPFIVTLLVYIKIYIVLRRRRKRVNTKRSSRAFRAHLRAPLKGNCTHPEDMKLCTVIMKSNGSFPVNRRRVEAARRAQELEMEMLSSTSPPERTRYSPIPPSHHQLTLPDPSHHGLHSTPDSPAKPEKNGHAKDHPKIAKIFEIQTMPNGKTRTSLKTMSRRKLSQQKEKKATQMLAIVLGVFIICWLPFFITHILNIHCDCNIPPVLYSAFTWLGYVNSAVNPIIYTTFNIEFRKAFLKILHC

D(2) dopamine receptor [22] = target: T5, D(2) dopamine receptor; experiment: Agonist activity at human dopamine D2 receptor-short expressed in CHO-K1 cells assessed as reduction in adenylyl cyclase activator NKH 477 induced cAMP accumulation preincubated for 10 mins followed by NKH 477 addition by HTRF assay relative to dopamine; format: functional, cell-based
Homo sapiens = organism: Homo sapiens; experiment: Ratio of EC50 for human dopamine D2 receptor-short expressed in CHO-K1 cells to EC50 for recombinant human dopamine D3 receptor expressed in CHO-K1 cells; format: cell-based

**Q.** What does the source list for `O=C(NCCCCN1CCN(c2ccccc2C(F)(F)F)CC1)Oc1ccc(-c2ccccc2)cc1`?
**A.** EC50 (D(3) dopamine receptor [1]): 1200 nM; Efficacy (D(3) dopamine receptor [2]): > 90%; IC50 [3]: 20.7 nM

**Q.** With `O=C(NCCCCN1CCN(c2cccc(Cl)c2Cl)CC1)Oc1ccc2c(c1)[nH]c1ccccc12` as the molecule, how does the Efficacy (D(3) dopamine receptor [2]) read?
**A.** Its Efficacy is > 90%.

**Q.** Which results are given for `Cl.O=C(NCCCCN1CCN(c2cccc(Cl)c2Cl)CC1)Oc1ccc(-c2ccccc2)cc1`?
**A.** Tmax [4]: 5 min; inhibition [5]: inactive; Vd [6]: 23.7 L/kg; half-life at […] [7]: > 1 h; Cmax [8]: 37 ng/mL; AUC [9]: 1.41 ng·h/mL; Tmax [10]: 4 h; half-life at 2 µM [11]: 1.62 h; bioavailability [12]: 21%; inhibition [13]: 60.4%; Cmax [14]: 54 ng/mL; clearance [15]: 110 mL/min/kg; inhibition [16]: inactive; half-life [17]: 2.42 h; concentration (Brain): 391 nM; inhibition [18]: inactive; Cmax [19]: 500 ng/mL; inhibition [20]: inactive

**Q.** For `COc1ccccc1N1CCN(CCCCNC(=O)Oc2ccc3c(c2)[nH]c2ccccc23)CC1`, which Efficacy (D(3) dopamine receptor [2]) is on record?
**A.** Its Efficacy is 66%.

**Q.** What about the EC50 (D(2) dopamine receptor [21]) of the same molecule?
**A.** Its EC50 is 57.9 nM.

**Q.** And the Efficacy (D(2) dopamine receptor [22])?
**A.** The Efficacy was 44%.

**Q.** What about the Ratio EC50 (Homo sapiens) of the same molecule?
**A.** The Ratio EC50 was 4.8.

**Q.** For `NC(=O)c1cccc(-c2ccc(OC(=O)NCCCCN3CCN(c4ccccc4C(F)(F)F)CC3)cc2)c1`, which Activity (D(2) dopamine receptor [21]) is on record?
**A.** Its Activity is “inactive”.

**Q.** With `COc1cc(OC(=O)NCCCCN2CCN(c3cccc(Cl)c3Cl)CC2)ccc1-c1ccccc1` as the molecule, how does the EC50 (D(3) dopamine receptor [1]) read?
**A.** The EC50 was 1.66 nM.

**Q.** What about the Efficacy (D(3) dopamine receptor [2]) of the same molecule?
**A.** Its Efficacy is 32%.

**Q.** And the IC50 [3]?
**A.** Its IC50 is 4.3 nM.

**Q.** For `O=C(NCCCN1CCN(c2cccc(Cl)c2Cl)CC1)Oc1ccc2c(c1)[nH]c1ccccc12`, which Efficacy (D(3) dopamine receptor [2]) is on record?
**A.** The Efficacy was > 90%.

**Q.** With `NC(=O)c1cccc(-c2ccc(OC(=O)NCCCCN3CCN(c4ccccc4)CC3)cc2)c1` as the molecule, how does the Efficacy (D(3) dopamine receptor [2]) read?
**A.** Its Efficacy is 88%.

**Q.** Which Efficacy (D(3) dopamine receptor [2]) does the source give for `NC(=O)c1cccc(-c2ccc(OC(=O)NCCCCN3CCN(c4cccc(Cl)c4Cl)CC3)cc2F)c1` here?
**A.** Its Efficacy is 74%.

**Q.** And the EC50 (D(2) dopamine receptor [21])?
**A.** Its EC50 is 13.7 nM.

**Q.** What about the IC50 [3] of the same molecule?
**A.** Its IC50 is 1 nM.

**Q.** What about the Efficacy (D(2) dopamine receptor [22]) of the same molecule?
**A.** The Efficacy was 40.4%.
